{"data": "Experimental data pooled from the literature", "HDAC7": "Histone deacetylase 7 (HDAC7, Homo sapiens, UniProt Q8WUI4)", "WDR5": "WD repeat-containing protein 5 (WDR5, Homo sapiens, UniProt P61964)", "OfChi-h": "Chitinase (OfChi-h, Ostrinia furnacalis, UniProt Q4AE59)", "note": "Lines come from different studies, so protocols differ."}
{"SMILES": "O=C(NO)c1cncc(OS(=O)(=O)Oc2ccc(C(F)(F)F)cc2)c1", "target": "HDAC7", "test": "enzyme activity, inhibitor, fluorescence", "conditions": "10 µM", "quantity": "inhibition", "result": "49%"}
{"SMILES": "C=CC(=O)N1CCC(COCC(=O)N2CCN(c3nc(-c4cnc(N)nc4C(F)F)nc(N4CCOC[C@@H]4C)n3)CC2)CC1", "target": "Cyclin-dependent kinase-like 3 (CDKL3, Homo sapiens, UniProt Q8IVW4)", "test": "binding, competition with immobilised ligand", "conditions": "1 µM", "quantity": "remaining binding", "result": "100%"}
{"SMILES": "O=C(NO)c1cc(F)cc(OS(=O)(=O)Oc2ccccc2)c1", "target": "HDAC7", "test": "enzyme activity, inhibitor, fluorescence", "conditions": "10 µM", "quantity": "inhibition", "result": "47%"}
{"SMILES": "O=C(Cn1cc(C=CC(=O)c2ccc(F)cc2)nn1)Nc1nc(-c2ccccc2)cs1", "target": "72 kDa type IV collagenase (MMP2, Homo sapiens, UniProt P08253)", "test": "enzyme activity, inhibitor", "conditions": "0.5 µM", "quantity": "inhibition", "result": "40.6%"}
{"SMILES": "C[C@@H]1CN(c2ccc(-c3cc(C(=O)NCCOCCOCCOCCOCCOCCOCCNC(=O)/C=C/c4[nH]cc(C(=O)N[C@@H](CC(N)=O)c5ccc(F)c(Cl)c5)c4-c4ccc(Cl)cc4F)ccc3F)cc2NC(=O)c2ccc(F)cc2C(F)(F)F)C[C@H](C)N1C", "target": "WDR5", "test": "thermal stability, DSF", "conditions": "5.5 µM", "quantity": "ΔTm", "result": "5.9 °C"}
{"SMILES": "CN(C)c1nc(NCc2cccc(F)c2)c(/N=N/c2ccc(Cl)cc2)c(N(C)C)n1", "target": "OfChi-h", "test": "enzyme activity, inhibitor, fluorescence", "conditions": "1 µM", "quantity": "inhibition", "result": "82.7%"}
{"SMILES": "C[C@@H]1CN(c2ccc(-c3cc(C(=O)NCCOCCOCCOCCOCCNC(=O)Cn4cc(-c5[nH]cc(C(=O)N[C@@H](CC(N)=O)c6ccc(F)c(Cl)c6)c5-c5ccc(Cl)cc5F)cn4)ccc3F)cc2NC(=O)c2c[nH]c(=O)cc2C(F)(F)F)C[C@H](C)N1C", "target": "WDR5", "test": "thermal stability, DSF", "conditions": "5.5 µM", "quantity": "ΔTm", "result": "13.4 °C"}
{"SMILES": "CN(C)c1nc(NCc2ccc(OC(F)(F)F)cc2)c(/N=N/c2ccc(Cl)cc2)c(N(C)C)n1", "target": "OfChi-h", "test": "enzyme activity, inhibitor, fluorescence", "conditions": "1 µM", "quantity": "inhibition", "result": "85%"}
{"SMILES": "Cc1cc([C@@H](C)Nc2ccccc2C(=O)O)c2nc(N3CCC(F)(F)CC3)c(C#N)c(=O)n2c1", "target": "Protein kinase C epsilon type (PRKCE, Homo sapiens, UniProt Q02156)", "test": "binding, competition with immobilised ligand", "conditions": "1 µM", "quantity": "remaining binding", "result": "100%"}
{"SMILES": "CNc1ncc2c(/C=C/C(=O)N3CCC(OC)CC3)nn(Cc3cccc(C(F)(F)F)c3)c2n1", "target": "Bone morphogenetic protein receptor type-1A (BMPR1A, Homo sapiens, UniProt P36894)", "test": "enzyme activity, inhibitor, radiometric", "conditions": "1 µM", "quantity": "remaining activity", "result": "93%"}
{"SMILES": "CC(C)OC(=O)CNc1cccc(CN(Cc2ccc(-n3cccn3)cc2)S(=O)(=O)c2cccnc2)n1", "target": "Beta-2 adrenergic receptor (ADRB2, Homo sapiens, UniProt P07550)", "test": "ligand displacement, radioligand", "conditions": "10 µM", "quantity": "inhibition", "result": "2%"}
{"SMILES": "COc1cc(-c2cncc3c2CN(C)Cc2cc(N4CCNCC4)ccc2-3)cc(OC)c1OC", "target": "G protein-coupled receptor kinase 6 (GRK6, Homo sapiens, UniProt P43250)", "test": "enzyme activity, inhibitor", "conditions": "1 µM", "quantity": "remaining activity", "result": "112%"}
